Test results from ChEMBL document CHEMBL1121872, “Mesoionic xanthine analogues: phosphodiesterase inhibitory and hypotensive activity” (J Med Chem, 1981).

Experiments:
[1] = target: T1, Heart phosphodiesterase (Bos taurus, UniProt Q01061+P14100+E1BN64); test: In vitro inhibition of bovine heart phosphodiesterase (PDE I); assay type: protein assay
Method in brief: (§1)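 Bovine heart phosphodiesterase (Klee method) with 1 μM [3H]cAMP as substrate. Poorly soluble compounds were dissolved in 95% EtOH, 2.5% final, then diluted with buffer. […] I50 is the concentration where V0/V = 2, read from a V0/V vs. concentration plot. Each value averages two consecutive runs, in duplicate or triplicate.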

[2] = species: Bos taurus; test: Compound was evaluated for potency against c-AMP phosphodiesterase relative to theophylline
Method in brief: (§2)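 Bovine heart PDE (Klee method) with 1 μM [3H]cAMP. […] Compounds needing ethanol (2.5% final) are compared with a theophylline control run with ethanol; the others with one run without ethanol. Potency is expressed relative to that theophylline control.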

[3] = system: Rattus norvegicus; test: Decrease in arterial blood pressure in anesthetized rats at 10 mg/kg intravenous femoral injection; assay type: functional, Artery; parameters: unit not given here
[4] = system: Rattus norvegicus; test: Decrease in arterial blood pressure in anesthetized rats at 15 mg/kg after intravenous femoral injection; assay type: functional, Artery; parameters: unit not given here
[5] = system: Rattus norvegicus; test: Decrease in arterial blood pressure in anesthetized rats at 2.5 mg/kg intravenous femoral injection; assay type: functional, Artery; parameters: unit not given here
[6] = system: Rattus norvegicus; test: Decrease in arterial blood pressure in anesthetized rats at 30 mg/kg intravenous femoral injection; assay type: functional, Artery
[7] = system: Rattus norvegicus; test: Decrease in arterial blood pressure in anesthetized rats at 5 mg/kg intravenous femoral injection; assay type: functional, Artery; parameters: unit not given here
[8] = target: T1, Heart phosphodiesterase; test: Inhibition of bovine heart cAMP-phosphodiesterase (Insoluble); assay type: protein assay; method in brief: as §1
[9] = target: Heart phosphodiesterase (Bos taurus) (UniProt Q01061+P14100+E1BN64); test: Inhibition of bovine heart cAMP-phosphodiesterase relative to theophylline (Insoluble); assay type: protein assay; method in brief: as §2
[10] = target: T1, Heart phosphodiesterase; test: Inhibition of bovine heart cAMP-phosphodiesterase with ethanol; assay type: protein assay
Method in brief: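 Bovine heart PDE, Klee method with 1 μM [3H]cAMP as substrate. Compounds were predissolved in 95% EtOH, giving 2.5% ethanol final, then diluted in buffer. A theophylline control was run with ethanol present. […] I50 was taken where V0/V = 2 from a V0/V vs concentration plot. Each value averages two consecutive runs, done in duplicate or triplicate.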

[11] = system: Rattus norvegicus; test: Decrease in blood pressure at 15 mg/kg in rat; assay type: functional
Method in brief: (§3)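 Male Sprague-Dawley rats (250–385 g), pentobarbital-anesthetized (50 mg/kg ip); right femoral artery cannulated for arterial pressure via transducer, left femoral vein for iv dosing. Each injection flushed with 0.3 mL saline, preceded by equal-volume saline control; 5-min intervals or until pressure returned to baseline. Fall in mean arterial pressure expressed relative to theophylline 2.5 mg/kg control in same animal; n determinations given.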

[12] = system: Rattus norvegicus; test: Decrease in blood pressure at 2.5 mg/kg in rat; assay type: functional; method in brief: as §3
[13] = system: Rattus norvegicus; test: Decrease in blood pressure at 5 mg/kg in rat; assay type: functional; method in brief: as §3
[14] = system: Rattus norvegicus; test: Decrease in arterial blood pressure in anesthetized rats at 60 mg/kg intravenous femoral injection; assay type: functional, Artery

Structure (SMILES)	I50 [1]	Relative potency [2]	other results
O=C1CC(=O)[n+]2ccsc2N1Cc1cccc(Cl)c1	308 µM	1.3	
CC[N+]1=C2SC=NN2C(=O)C(C)C1=O (configuration not stated)	1160 µM	0.4	Mean arterial blood pressure [3]: 1.6; Mean arterial blood pressure [4]: 1.2; Mean arterial blood pressure [5]: 0.9; Mean arterial blood pressure [6]: 7.5; Mean arterial blood pressure [7]: 2.2
CCN1C(=O)C(Cc2ccc(OC)cc2)C(=O)[n+]2ncsc21 (configuration not stated)			I50 [8]: Insoluble; Relative potency [9]: Insoluble
CC1C(=O)N(Cc2cccc(Cl)c2)c2scc(-c3ccccc3)[n+]2C1=O (configuration not stated)	152 µM	2.7	
CCN1C(=O)C(c2ccccc2)C(=O)[n+]2ncsc21 (configuration not stated)	24 µM	17.2	
CC[N+]1=C2SC=NN2C(=O)CC1=O	774 µM	0.5	
CCN1C(=O)C(Cc2ccc(Cl)cc2)C(=O)[n+]2ncsc21 (configuration not stated)	9.6 µM	42.9	
Cn1c(=O)c2nc[nH]c2n(C)c1=O.O [THEOPHYLLINE]			I50 [10]: 412 µM; Blood pressure [11]: 31.9 mmHg; Blood pressure [12]: 13.5 mmHg; Blood pressure [13]: 31.6 mmHg; Mean arterial blood pressure [4]: 2.36; Mean arterial blood pressure [5]: 1; Mean arterial blood pressure [7]: 2.34
Cn1c(=O)c2[nH]cnc2n(C)c1=O		1	
CC(C)Cn1c(=O)n(C)c(=O)c2nc[nH]c21 [ISOBUTYLMETHYLXANTHINE]	9.9 µM	28.9	
CCCCN1C(=O)CC(=O)[n+]2ccsc21			Mean arterial blood pressure [3]: 1.2; Mean arterial blood pressure [4]: 1.2; Mean arterial blood pressure [5]: 0.9; Mean arterial blood pressure [6]: 2.9; Mean arterial blood pressure [7]: 0.6
CC[N+]1=C2SC=NN2C(=O)C(Cc2ccccc2)C1=O (configuration not stated)	52 µM	7.9	
CCC1C(=O)N(CC2CC2)c2scc(-c3ccccc3)[n+]2C1=O (configuration not stated)	287 µM	1.5	

More lines, main results first:

I50 [1]	Relative potency [2]	Structure (SMILES)	other results
412 µM	0.7	CCC1C(=O)N(CC)c2scc(C)[n+]2C1=O (configuration not stated)	
2453 µM	0.1	CCN1C(=O)C(C)C(=O)[n+]2nc(C)sc21 (configuration not stated)	Mean arterial blood pressure [3]: 0.4; Mean arterial blood pressure [4]: 0.5; Mean arterial blood pressure [5]: 0.2; Mean arterial blood pressure [7]: 0.3
252 µM	1.6	CCCC1C(=O)N(CC)c2scn[n+]2C1=O (configuration not stated)	
1980 µM	0.1	CCc1n[n+]2c(s1)N(CC)C(=O)C(CC)C2=O (configuration not stated)	
233 µM	1.8	CCC(C)C1C(=O)N(CC)c2scn[n+]2C1=O (configuration not stated)	
156 µM	2.6	CCCCCC1C(=O)N(CC)c2scn[n+]2C1=O (configuration not stated)	
550 µM	0.7	CCC1C(=O)N2N=CSC2=[N+](CC)C1=O (configuration not stated)	Mean arterial blood pressure [3]: 1.6; Mean arterial blood pressure [4]: 0.7; Mean arterial blood pressure [5]: 0.4; Mean arterial blood pressure [7]: 0.6
154 µM	2.7	CCN1C(=O)C(CC(C)C)C(=O)[n+]2ncsc21 (configuration not stated)	
1689 µM	0.2	CCC1C(=O)N(CC)c2sc(C)n[n+]2C1=O (configuration not stated)	Mean arterial blood pressure [3]: 0.6; Mean arterial blood pressure [4]: 0.3; Mean arterial blood pressure [5]: 0; Mean arterial blood pressure [6]: 1.2; Mean arterial blood pressure [7]: 0.3; Mean arterial blood pressure [14]: 1.9
254 µM	1.6	CCN1C(=O)C(C(C)C)C(=O)[n+]2ncsc21 (configuration not stated)	
396 µM	0.7	CCC1C(=O)N2C=CSC2=[N+](CC2CC2)C1=O (configuration not stated)	
2411 µM	0.1	CCc1n[n+]2c(s1)N(CC)C(=O)C(C)C2=O (configuration not stated)	
858 µM	0.3	CCC1C(=O)N(CC)c2scc[n+]2C1=O (configuration not stated)	Mean arterial blood pressure [3]: 0.8; Mean arterial blood pressure [4]: 1.2; Mean arterial blood pressure [5]: 0.3; Mean arterial blood pressure [7]: 0.6
